{
  "source": "ChEMBL document CHEMBL4145474",
  "about": "“Discovery of novel piperonyl derivatives as diapophytoene desaturase inhibitors for the treatment of methicillin-, vancomycin- and linezolid-resistant Staphylococcus aureus infections” (Eur J Med Chem, 2018)",
  "key": {"Staphylococcus aureus [1]": {"tested_on": "Staphylococcus aureus", "assay": "Antibacterial activity against wild type Staphylococcus aureus Newman infected in BALB/c mouse assessed as decrease in bacterial load in mouse liver at 0.4 mg, ip bid administered 4.5 days […] bacterial infection measured after 90 hrs relative to control", "format": "functional", "summary_of_the_method": "(§1)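 Female BALB/c mice, 6-8 weeks old, infected retro-orbitally with 2.2 × 10⁷ CFU S. aureus Newman. Intraperitoneal dosing in 12 intervals: pre-treatment groups received a total of 50 or 200 mg/kg starting before infection; post-treatment groups received a total of 39 or 156 mg/kg starting 6 h after infection. Vehicle was ddH₂O. At 90 h post-infection, liver or kidney was homogenized in PBS/0.01% Triton X-100 and plated on TSA for CFU.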"}, "[2]": {"target": "T1, 4,4'-diapophytoene desaturase (4,4'-diaponeurosporene-forming) (Staphylococcus aureus (strain Newman)) (UniProt O07855)", "T1 sequence (whole entry)": "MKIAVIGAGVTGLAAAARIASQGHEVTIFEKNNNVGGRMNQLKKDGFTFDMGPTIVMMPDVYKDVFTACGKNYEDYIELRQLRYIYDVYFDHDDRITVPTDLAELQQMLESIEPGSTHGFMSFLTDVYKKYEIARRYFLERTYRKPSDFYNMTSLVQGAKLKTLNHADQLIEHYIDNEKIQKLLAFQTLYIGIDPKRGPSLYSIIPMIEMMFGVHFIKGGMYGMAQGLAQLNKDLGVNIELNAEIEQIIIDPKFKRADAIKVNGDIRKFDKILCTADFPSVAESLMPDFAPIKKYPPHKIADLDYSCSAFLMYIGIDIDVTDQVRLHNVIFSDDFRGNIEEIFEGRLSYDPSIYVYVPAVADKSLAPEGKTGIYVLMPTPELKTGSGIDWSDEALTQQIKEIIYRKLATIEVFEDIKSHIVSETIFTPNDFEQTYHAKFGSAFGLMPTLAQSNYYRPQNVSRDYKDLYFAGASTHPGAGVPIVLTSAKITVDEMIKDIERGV", "assay": "Inhibition of CrtN in methicillin-resistant Staphylococcus aureus USA300 LAC assessed as bacterial survival after 6 hrs by human whole blood assay (reference value: 14.33%)", "summary_of_the_method": "(§2)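 Overnight cultures spun, resuspended in sterile PBS at 1 × 10⁷ CFU/mL, then mixed 1:10 with fresh whole blood from healthy human volunteers (final 1 × 10⁶ CFU/mL). Incubated 6 h at 37 °C; surviving CFU counted by plating dilutions on TSA. Two independent experiments.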"}, "[3]": {"target": "T2, 4,4'-diapophytoene desaturase (4,4'-diaponeurosporene-forming) (Staphylococcus aureus (strain Mu50 / ATCC 700699)) (UniProt Q99R76)", "T2 sequence (whole entry)": "T1 sequence (whole entry)", "assay": "Inhibition of CrtN in vancomycin-intermediate methicillin-resistant Staphylococcus aureus Mu50 assessed as bacterial survival after 6 hrs by human whole blood killing assay (reference value: 8.66%)", "settings": "Staphylococcus aureus subsp. aureus Mu50", "summary_of_the_method": "as §2"}, "Staphylococcus aureus [4]": {"tested_on": "Staphylococcus aureus", "assay": "Antibacterial activity against methicillin-resistant Staphylococcus aureus USA300 LAC assessed as decrease in bacterial survival at 1 uM after 24 hrs by H2O2 killing assay", "format": "functional, organism-based"}, "[5]": {"target": "T2, 4,4'-diapophytoene desaturase (4,4'-diaponeurosporene-forming) (Staphylococcus aureus (strain Mu50 / ATCC 700699))", "assay": "Inhibition of CrtN in vancomycin-intermediate methicillin-resistant Staphylococcus aureus Mu50 assessed as bacterial survival at 1 uM after 24 hrs by H2O2 killing assay (reference value: 23.33%)", "settings": "Staphylococcus aureus subsp. aureus Mu50"}, "Staphylococcus aureus [6]": {"tested_on": "Staphylococcus aureus", "assay": "Growth inhibition of methicillin-resistant Staphylococcus aureus USA400 MW2 at 0.2 mM incubated for overnight", "format": "functional, organism-based", "summary_of_the_method": "(§3)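 Overnight cultures washed in PBS and diluted in TSB to OD600 ~1.0. Inoculated to a final OD600 of about 0.05 into TSB containing compound (0.2 or 0.05 mM, from a 20 mM DMSO stock) or DMSO growth control, overlaid with paraffin wax. OD600 read every 30 min during overnight incubation at 37 °C.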"}, "Staphylococcus aureus [7]": {"tested_on": "Staphylococcus aureus", "assay": "Growth inhibition of methicillin-resistant Staphylococcus aureus USA300 LAC at 0.2 mM incubated for overnight", "format": "functional, organism-based", "summary_of_the_method": "as §3"}, "Staphylococcus aureus [8]": {"tested_on": "Staphylococcus aureus", "assay": "Growth inhibition of methicillin/linezolid-resistant Staphylococcus aureus NRS271 at 0.2 mM incubated for overnight", "format": "functional, organism-based", "summary_of_the_method": "as §3"}, "Staphylococcus aureus [9]": {"tested_on": "Staphylococcus aureus", "assay": "Growth inhibition of wild type Staphylococcus aureus Newman at 0.2 mM incubated for overnight", "format": "functional, organism-based", "summary_of_the_method": "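A 20 mM DMSO stock was diluted in TSB to 0.2 mM final, with a DMSO growth control. Dilutions were overlaid with paraffin and held 4 h at 37 °C. Overnight cultures were PBS-washed and added to a final OD600 ≈ 0.05. Plates were incubated overnight at 37 °C with OD600 read every 30 min.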"}, "Staphylococcus aureus [10]": {"tested_on": "Staphylococcus aureus", "assay": "Growth inhibition of vancomycin-intermediate methicillin-resistant Staphylococcus aureus Mu50 at 0.2 mM incubated for overnight", "format": "functional, organism-based", "summary_of_the_method": "as §3"}, "Staphylococcus aureus [11]": {"tested_on": "Staphylococcus aureus", "assay": "Inhibition of pigmentation in wild type Staphylococcus aureus Newman after 48 hrs by spectrophotometric method", "format": "functional, organism-based", "summary_of_the_method": "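S. aureus Newman was grown in TSB 48 h at 37 °C with a concentration series of compound in DMSO, in duplicate. Controls were a DMSO vehicle and a nonpigmented CrtN mutant. Cells were washed twice in 0.01 M PBS and pigment extracted in methanol. A450 was measured and IC50 derived by curve fitting.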"}, "Staphylococcus aureus [12]": {"tested_on": "Staphylococcus aureus", "assay": "Inhibition of pigmentation in methicillin-resistant Staphylococcus aureus USA400 MW2 after 48 hrs by spectrophotometric method", "format": "functional, organism-based", "settings": "USA400 MW2, 48 h", "summary_of_the_method": "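Bacteria grown in 4 mL TSB for 48 h at 37 °C with compound serially diluted from DMSO, in duplicate; DMSO vehicle control and non-pigmented CrtN mutant as reference. Cells from 3 mL of culture washed twice with 0.01 M PBS and pigment extracted into methanol. Absorbance read at 450 nm; IC50 fitted from the concentration series.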"}, "Staphylococcus aureus [13]": {"tested_on": "Staphylococcus aureus", "assay": "Antibacterial activity against vancomycin-intermediate methicillin-resistant Staphylococcus aureus Mu50 infected in BALB/c mouse assessed as decrease in bacterial survival in mouse kidney at 0.1 to 0.4 mg, ip bid administered 4.5 days before 24 hrs bacterial infection measured after 90 hrs", "format": "functional, organism-based", "summary_of_the_method": "(§4)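 6–8-week-old female BALB/c mice (SPF) dosed intraperitoneally twice daily over 4.5 d at 0.1 or 0.4 mg/bid. Pre-treatment started before infection; post-treatment started 6 h after infection. Vancomycin and linezolid controls given as pre-treatment at 0.4 mg/bid. Retro-orbital inoculation: Mu50 1.1 × 10⁹ CFU, NRS271 1.8 × 10⁸ CFU. Kidneys and livers homogenised in PBS/0.01% Triton X-100 and plated on TSA for CFU.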"}, "Staphylococcus aureus [14]": {"tested_on": "Staphylococcus aureus", "assay": "Antibacterial activity against vancomycin-intermediate methicillin-resistant Staphylococcus aureus Mu50 infected in BALB/c mouse assessed as decrease in bacterial survival in mouse kidney at 0.1 to 0.4 mg, ip bid administered 4.5 days after 6 hrs bacterial infection measured after 90 hrs", "format": "functional, organism-based", "summary_of_the_method": "as §4"}, "Staphylococcus aureus [15]": {"tested_on": "Staphylococcus aureus", "assay": "Antibacterial activity against wild type Staphylococcus aureus Newman infected in BALB/c mouse assessed as decrease in bacterial survival in mouse liver at 0.1 mg, ip bid administered 4.5 days after 6 hrs bacterial infection measured after 90 hrs relative to control", "format": "functional"}, "Staphylococcus aureus [16]": {"tested_on": "Staphylococcus aureus", "assay": "Antibacterial activity against wild type Staphylococcus aureus Newman infected in BALB/c mouse assessed as decrease in bacterial load in mouse liver at 0.1 mg, ip bid administered 4.5 days after 6 hrs bacterial infection measured after 90 hrs relative to control", "format": "functional", "summary_of_the_method": "as §1"}},
  "note": "Activity calls are given as the source filed them. The rule behind the calls is not given here.",
  "data": [
    {"smiles": "CN(C/C=C/C=C/c1ccc(C(F)(F)F)cc1F)Cc1ccc2c(c1)OCO2.Cl", "values": [
      {"measurement": "Activity", "setting": "Staphylococcus aureus [1]", "result": 1.9, "unit": "deltalog10CFU"},
      {"measurement": "Survival", "setting": "[2]", "result": 1.57, "unit": "%"},
      {"measurement": "Survival", "setting": "[3]", "result": 0.28, "unit": "%"},
      {"measurement": "Activity", "setting": "Staphylococcus aureus [4]", "result": "inactive"},
      {"measurement": "Survival", "setting": "[5]", "result": 2, "unit": "%"},
      {"measurement": "growth inhibition (GI)", "setting": "Staphylococcus aureus [6]", "result": "inactive"},
      {"measurement": "growth inhibition (GI)", "setting": "Staphylococcus aureus [7]", "result": "inactive"},
      {"measurement": "growth inhibition (GI)", "setting": "Staphylococcus aureus [8]", "result": "inactive"},
      {"measurement": "growth inhibition (GI)", "setting": "Staphylococcus aureus [9]", "result": "inactive"},
      {"measurement": "growth inhibition (GI)", "setting": "Staphylococcus aureus [10]", "result": "inactive"},
      {"measurement": "IC50", "setting": "Staphylococcus aureus [11]", "result": 4.02, "unit": "nM"},
      {"measurement": "IC50", "setting": "Staphylococcus aureus [12]", "result": 7.6, "unit": "nM"},
      {"measurement": "Activity", "setting": "Staphylococcus aureus [13]", "result": "Active"},
      {"measurement": "Activity", "setting": "Staphylococcus aureus [14]", "result": "Active"},
      {"measurement": "Activity", "setting": "Staphylococcus aureus [15]", "result": 97.06, "unit": "%"},
      {"measurement": "Activity", "setting": "Staphylococcus aureus [16]", "result": 1.53, "unit": "deltalog10CFU"}
    ]}
  ]
}
